Reference: ChEMBL document CHEMBL5344432, “Identification of a Dual Autophagy and REV-ERB Inhibitor with in Vivo Anticancer Efficacy” (J Med Chem, 2024)
≈ marks a conversion by molar mass, not a printed value. Calls of active or inactive are those of the source. The calls are words filed in the database; no cut-off is given here.

What was measured:
[1] = Metabolic stability in human liver microsomes assessed as half life preincubated for 15 mins followed by NADPH addition and measured after 1 to 2 hrs by LC-MS/MS analysis; format: ADME, Microsome; settings: liver microsomes, time 75-135 min
Outline: (§1)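 Microsomal stability assessed in mouse, human, rat or dog liver microsomes with NADPH cofactor. Half-life and percent parent remaining at 60 and 120 min reported. Mean of at least two independent experiments, each in two technical replicates.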

[2] = Metabolic stability in dog liver microsomes assessed as half life preincubated for 15 mins followed by NADPH addition and measured after 1 to 2 hrs by LC-MS/MS analysis; format: ADME, Canis lupus familiaris, Microsome; settings: time 75-135 min; outline: as §1
[3] = Metabolic stability in mouse liver microsomes assessed as parent compound remaining preincubated for 15 mins followed by NADPH addition and measured after 1 hr by LC-MS/MS analysis; format: ADME, Microsome; settings: time 75 min, read-out: Stability; outline: as §1
[4] = Metabolic stability in rat liver microsomes assessed as half life preincubated for 15 mins followed by NADPH addition and measured after 1 to 2 hrs by LC-MS/MS analysis; format: ADME, Microsome; settings: time 75-135 min; outline: as §1
[5] = Metabolic stability in human liver microsomes assessed as parent compound remaining preincubated for 15 mins followed by NADPH addition and measured after 1 hr by LC-MS/MS analysis; format: ADME, Microsome; settings: time 75 min, read-out: Stability; outline: as §1
BT-474 = experiment: Cytotoxicity against human BT-474 cells; format: functional
Outline: (§2)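 BT-474 breast cancer cells and nontumorigenic HMECs treated 48 h with concentrations up to 30 μM. CC50 derived from concentration–response viability plots. Values >30 μM assigned when viability fell by less than 50% of vehicle at 30 μM. Mean ± SEM, n ≥ 3.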

[6] = Metabolic stability in mouse liver microsomes assessed as parent compound remaining preincubated for 15 mins followed by NADPH addition and measured after 2 hrs by LC-MS/MS analysis; format: ADME, Microsome; settings: time 135 min, read-out: Stability; outline: as §1
[7] = Metabolic stability in mouse liver microsomes assessed as half-life preincubated for 15 mins followed by UDPGA addition and measured after 2 hrs by LC-MS/MS analysis
[8] = Metabolic stability in mouse liver microsomes assessed as half life preincubated for 15 mins followed by NADPH addition and measured after 1 to 2 hrs by LC-MS/MS analysis; format: ADME, Microsome; settings: liver microsomes, time 75-135 min; outline: as §1
[9] = Aqueous kinetic solubility of the compound in PBS at pH 7.4 at 250 uM incubated for 24 hrs by UPLC/MS analysis; format: physicochemical; settings: read-out: Kinetic_solubility
Outline: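 Kinetic solubility measured in phosphate-buffered saline, pH 7.4. Mean of at least two independent experiments, each run in two technical replicates.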

HMEC = experiment: (§3) Cytotoxicity against HMECs; format: toxicity, cell-based; settings: human, hmec; outline: as §2
[10] = Metabolic stability in dog liver microsomes assessed as parent compound remaining preincubated for 15 mins followed by NADPH addition and measured after 1 to 2 hrs by LC-MS/MS analysis; format: ADME, Canis lupus familiaris, Microsome; settings: time 75-135 min; outline: as §1
[11] = Metabolic stability in mouse liver microsomes assessed as half life preincubated for 15 mins followed by UDPGA addition and measured after 2 hrs by LC-MS/MS analysis; format: ADME, Microsome; settings: time 135 min
Outline: (§4)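 Mouse and human liver microsomes incubated with UDPGA cofactor. Half-life and percent parent remaining at 120 min reported. Mean of at least two independent experiments, each in two technical replicates.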

[12] = Metabolic stability in human liver microsomes assessed as parent compound remaining preincubated for 15 mins followed by NADPH addition and measured after 2 hrs by LC-MS/MS analysis; format: ADME, Microsome; settings: time 135 min, read-out: Stability; outline: as §1
[13] = Metabolic stability in human liver microsomes assessed as parent compound remaining preincubated for 15 mins followed by UDPGA addition and measured after 2 hrs by LC-MS/MS analysis; format: ADME, Microsome; settings: time 135 min, read-out: Stability; outline: as §4
[14] = Metabolic stability in rat liver microsomes assessed as parent compound remaining preincubated for 15 mins followed by NADPH addition and measured after 1 to 2 hrs by LC-MS/MS analysis; format: ADME, Microsome; settings: time 75-135 min; outline: as §1
Capan-2 = experiment: Cytotoxicity against human Capan-2 cells; format: functional
Outline: (§5)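 Human cancer lines (A375, MDA-MB-231, OMM-1, UPMM-2, CAPAN-2, HepG2, HT-29, HCT116) treated up to 30 μM. CC50 derived from concentration–response viability plots. Mean ± SEM, n ≥ 6. Two-tailed unpaired t test used between compounds.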

HepG2 = experiment: Cytotoxicity against human HepG2 cells; format: functional; outline: as §5
A-375 = experiment: Cytotoxicity against human A-375 cells; format: functional; outline: as §5
[15] = Cytotoxicity against human OMM-1 cells; format: functional; outline: as §5
A375 (human) [16] = experiment: Inhibition of autophagy in human A375 cells expressing EGFP-LC3B assessed as increase in LC3-II protein level at 2.5 uM after 24 hrs by immunoblotting analysis
HT-29 = experiment: Cytotoxicity against human HT-29 cells; format: functional; outline: as §5
[17] = Inhibition of REV-ERBbeta (unknown origin) transcription expressed in HEK293 cells incubated for 24 hrs by gaussia luciferase based assay; format: cell-based; settings: Homo sapiens, HEK293, 24 h
Outline: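 HEK-293 cells cotransfected with REV-ERBβ and a luciferase reporter driven by two repeats of a REV-ERB response element (RevRE) consensus, then treated across a concentration range. Luciferase activity is expressed as fold of DMSO vehicle, mean ± SEM, n = 6, and EC50 is taken from the concentration-response curve. A parallel reporter carrying a mutated RevRE served as a specificity control.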

[18] = as §3; format: toxicity, cell-based, HMEC; settings: human, HMEC cells; outline: as §2
MDA-MB-231 = experiment: Cytotoxicity against human MDA-MB-231 cells; format: functional; outline: as §5
HCT-116 = experiment: Cytotoxicity against human HCT-116 cells; format: functional; outline: as §5
[19] = Cytotoxicity against human UPMM-2 cells; format: functional; outline: as §5
A375 (human) [20] = experiment: Inhibition of autophagy in human A375 cells expressing EGFP-LC3B assessed as accumulation of autophagosome after 24 hrs by Hoechst 33342 staining based fluorescent microscopy analysis; settings: dose 1.25-5 µM

SMILES | half-life [1] [h] | remaining at 1 h [3] [%] | remaining at 1 h [5] [%] | CC50 (BT-474) [µM] | remaining at 2 h [6] [%] | t1/2 at 2 h [7] [h] | solubility kinetic at 24 h, 250 µM [9] [µM] | half-life [11] [h] | remaining at 2 h [12] [%] | remaining at 2 h [13] [%] | other results
Fc1ccc(C2(NCc3cc(CC4CCNCC4)ccc3F)CCCC2)cc1 | > 2 | 82 | 75 | 2.29 | 74 | > 2 | 245 (≈ 94.2 µg/mL) | > 2 | 54 | 95 | half-life ([2]; liver microsomes): > 1 h; half-life ([4]; liver microsomes): > 1 h; half-life [8]: > 2 h; CC50 (HMEC): 17.2 µM; Stability [10]: 83%; Stability [14]: 75%
CN1CCC(Cc2cccc(CNC3(c4ccc(F)cc4)CCCC3)c2)CC1 | > 2 | 66 | 79 | 5.93 | 39 | > 2 | 235 (≈ 89.4 µg/mL) | > 2 | 50 | > 95 | t1/2 ([2]; microsomes): 0.933 h; t1/2 ([4]; microsomes): 0.733 h; CC50 (Capan-2): > 30 µM; CC50 (HepG2): 2.8 µM; CC50 (A-375): 5.67 µM; CC50 [15]: 2.28 µM; inhibition (A375 (human) [16]): Active; CC50 (HT-29): 18.9 µM; EC50 [17]: 3.78 µM; CC50 [18]: > 30 µM; CC50 (MDA-MB-231): 7.42 µM; CC50 (HCT-116): 13.5 µM; CC50 [19]: 1.91 µM; inhibition (A375 (human) [20]): Dose-Dependent Effect
